Assay results taken from ChEMBL document CHEMBL4619791, “3-Difluoroalkyl Quaternary Oxindoles Inhibit Macrophage Pyroptosis by Blocking Inflammasome Recruitment of Caspase-1” (ACS Med Chem Lett, 2020).
The source made the active and inactive calls. No cut-off for these calls is given here.

Assays:
THP-1 [1] = experiment: Inhibition of pyroptosis in LPS-primed human THP1 assessed as reduction in nigericin-induced cell death at 0.1 to 20 uM by LDH assay; type: functional, cell-based
Method in brief: (§1)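 THP-1 cells induced to pyroptosis. Cell death read by LDH release and pore formation by PI uptake. Means ± SE, ≥3 experimental replicates.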

THP-1 [2] = experiment: Inhibition of pyroptosis in LPS-primed human THP1 assessed as reduction in nigericin-induced pyroptotic-pore formation by propidium iodide uptake assay; type: functional, cell-based; method in brief: as §1
[3] = molecular target: NACHT, LRR and PYD domains-containing protein 3 (Mus musculus) (UniProt Q8R4B8); experiment: Activation of NLRP3 in LPS-primed C57BL/6 mouse primary BMDM transfected with eGFP-tagged ASC assessed as nigericin-induced ASC oligomerization by measuring speck formation at 5 uM by confocal microscopy
Sequence of NACHT, LRR and PYD domains-containing protein 3 (Mus musculus) (Q8R4B8 whole entry, the tested form may be a part): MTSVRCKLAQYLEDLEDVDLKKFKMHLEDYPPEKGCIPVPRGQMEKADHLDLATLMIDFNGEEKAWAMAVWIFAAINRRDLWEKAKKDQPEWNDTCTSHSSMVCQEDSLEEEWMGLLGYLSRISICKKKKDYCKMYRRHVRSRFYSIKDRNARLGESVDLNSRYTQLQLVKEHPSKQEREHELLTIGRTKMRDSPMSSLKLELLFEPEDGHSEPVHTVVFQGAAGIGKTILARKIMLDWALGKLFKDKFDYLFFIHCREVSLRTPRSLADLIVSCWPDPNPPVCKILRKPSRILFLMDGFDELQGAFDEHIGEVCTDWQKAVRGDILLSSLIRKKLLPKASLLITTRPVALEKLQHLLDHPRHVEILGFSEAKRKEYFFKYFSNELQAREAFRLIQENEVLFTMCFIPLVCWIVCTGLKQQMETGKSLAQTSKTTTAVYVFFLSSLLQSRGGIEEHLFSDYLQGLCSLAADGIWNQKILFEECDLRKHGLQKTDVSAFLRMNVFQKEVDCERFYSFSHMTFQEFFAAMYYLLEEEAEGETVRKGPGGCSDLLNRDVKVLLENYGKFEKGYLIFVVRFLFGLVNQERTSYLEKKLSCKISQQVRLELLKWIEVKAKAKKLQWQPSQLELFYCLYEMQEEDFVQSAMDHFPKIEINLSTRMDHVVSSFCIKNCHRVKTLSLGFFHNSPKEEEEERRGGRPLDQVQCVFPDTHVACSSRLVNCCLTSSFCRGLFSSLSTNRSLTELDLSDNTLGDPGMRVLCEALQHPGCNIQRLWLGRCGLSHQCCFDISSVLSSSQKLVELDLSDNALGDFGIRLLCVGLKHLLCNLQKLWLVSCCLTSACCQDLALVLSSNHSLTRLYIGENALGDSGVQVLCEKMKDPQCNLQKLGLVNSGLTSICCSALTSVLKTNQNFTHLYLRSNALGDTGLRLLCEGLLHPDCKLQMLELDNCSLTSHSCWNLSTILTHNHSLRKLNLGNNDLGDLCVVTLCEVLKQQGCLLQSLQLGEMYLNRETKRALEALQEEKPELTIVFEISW
Method in brief: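 Primary macrophages transfected with an ASC-GFP plasmid, then given LPS and nigericin to induce ASC specks. Imaged by confocal microscopy.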

Mus musculus [4] = experiment: Antiinflammatory activity against LPS-induced sepsis C57BL/6J mouse model assessed as increase in median survival time at 20 mg/kg, iv administered as single dose for 30 min prior to LPS challenge
Mus musculus [5] = experiment: Antiinflammatory activity against LPS-induced sepsis C57BL/6J mouse model assessed as reduction in alveolar congestion at 20 mg/kg, iv administered as single dose for 1 hr prior to LPS challenge and measured after 48 hrs by hematoxylin-eosin staining based inverted microscopy analysis; type: functional, organism-based
Caspase-1 (Mus musculus) = molecular target: T1, Caspase-1 (Mus musculus) (UniProt P29452); experiment: Inhibition of caspase-1 activity in LPS-primed immortalized mouse […] cells assessed as reduction in nigericin-induced GSDMD cleavage at 5 uM by Western blot analysis; type: cell-based; details: J774.A1
T1 sequence (whole entry): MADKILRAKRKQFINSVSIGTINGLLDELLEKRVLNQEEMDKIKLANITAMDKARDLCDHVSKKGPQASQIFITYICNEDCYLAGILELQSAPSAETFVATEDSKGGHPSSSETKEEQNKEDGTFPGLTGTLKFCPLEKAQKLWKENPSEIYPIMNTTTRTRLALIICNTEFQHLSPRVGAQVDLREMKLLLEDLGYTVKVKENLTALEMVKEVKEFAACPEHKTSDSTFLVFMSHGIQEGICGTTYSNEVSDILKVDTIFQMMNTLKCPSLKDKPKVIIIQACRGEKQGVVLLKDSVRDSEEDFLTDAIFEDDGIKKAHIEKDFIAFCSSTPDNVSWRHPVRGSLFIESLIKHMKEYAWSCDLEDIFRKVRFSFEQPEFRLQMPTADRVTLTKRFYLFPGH
Method in brief: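 Western blot for GSDMD cleavage in immortalized macrophages, with tubulin as loading control. Representative of n ≥ 3 independent experiments.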

Mus musculus [6] = experiment: Antiinflammatory activity against LPS-induced sepsis C57BL/6J mouse model assessed as reduction in alveolar exudate at 20 mg/kg, iv administered as single dose for 1 hr prior to LPS challenge and measured after 48 hrs by hematoxylin-eosin staining based inverted microscopy analysis; type: functional, organism-based
BMDM [7] = experiment: Induction of ROS generation in LPS-primed C57BL/6 mouse primary BMDM assessed as increase in nigericin-induced ROS level at 5 uM by DCFH-DA probe based FACS analysis; type: functional, cell-based
Method in brief: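 Nigericin-stimulated macrophages loaded with DCFH-DA; ROS read as a shift in fluorescence by flow cytometry.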

[8] = molecular target: Nlrp3/Pycard (Mus musculus) (UniProt Q8R4B8+Q9EPB4); experiment: Inhibition of NLRP3-ASC interaction in LPS-primed immortalized mouse […] cells at 5 uM by co-immunoprecipitation assay; type: cell-based; details: J774.A1
Sequence of Nlrp3/Pycard (Mus musculus) (Q8R4B8 whole entry, looked up): as the sequence (Q8R4B8 whole entry, the tested form may be a part) above
Sequence of Nlrp3/Pycard (Mus musculus) (Q9EPB4 whole entry, looked up): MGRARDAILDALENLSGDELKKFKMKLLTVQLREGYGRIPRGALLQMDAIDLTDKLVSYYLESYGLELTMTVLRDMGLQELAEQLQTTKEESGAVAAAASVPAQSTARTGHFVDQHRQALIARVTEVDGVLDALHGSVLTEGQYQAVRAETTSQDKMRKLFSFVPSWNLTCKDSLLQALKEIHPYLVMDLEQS
Method in brief: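 Coimmunoprecipitation of endogenous ASC and NLRP3 in immortalized macrophages.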

[9] = molecular target: T2, Gasdermin-D (Mus musculus) (UniProt Q9D8T2); experiment: Inhibition of GSDMD cytosol-plasma membrane translocation in LPS-primed immortalized mouse […] cells at 5 uM followed by subsequent nigericin stimulation by immunofluorescence assay; type: cell-based; details: J774.A1
T2 sequence (whole entry): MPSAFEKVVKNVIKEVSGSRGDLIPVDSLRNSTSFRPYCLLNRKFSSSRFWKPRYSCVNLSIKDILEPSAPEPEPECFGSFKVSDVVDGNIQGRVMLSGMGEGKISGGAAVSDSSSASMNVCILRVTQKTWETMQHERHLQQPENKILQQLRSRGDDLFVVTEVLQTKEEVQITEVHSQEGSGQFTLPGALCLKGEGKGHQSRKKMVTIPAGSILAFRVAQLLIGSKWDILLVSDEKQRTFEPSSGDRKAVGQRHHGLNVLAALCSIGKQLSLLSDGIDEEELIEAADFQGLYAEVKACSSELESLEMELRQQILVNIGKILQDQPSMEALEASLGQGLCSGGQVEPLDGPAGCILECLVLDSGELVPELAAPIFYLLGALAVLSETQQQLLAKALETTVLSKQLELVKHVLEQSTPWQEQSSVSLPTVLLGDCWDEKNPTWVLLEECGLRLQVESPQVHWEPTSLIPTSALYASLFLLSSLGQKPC
Method in brief: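 Macrophages were LPS-primed, then stimulated with nigericin, in immortalized and primary cells. Anti-GSDMD immunofluorescence, with line-intensity histograms of cytosol versus plasma-membrane localization. Mean ± SEM, n ≥ 3 independent experiments.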

BMDM [10] = experiment: Inhibition of pyroptosis cell death in LPS-primed C57BL/6 mouse primary BMDM assessed as reduction in nigericin-induced IL-1beta secretion; type: functional, cell-based
Method in brief: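 Primary murine macrophages primed with LPS and stimulated with nigericin across a dose range. IL-1β release, LDH release and Alamar blue measured. Means ± SE, ≥3 experimental replicates.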

With `CCOC(CN1C(=O)C(NC(=O)Nc2ccc(C)cc2)(C(F)(F)C(=O)Nc2ccc(C)cc2)c2ccccc21)OCC` (stereo unspecified) the inhibition (THP-1 [1]) was “Active”, the inhibition (THP-1 [2]) was “Active” and the Activity [3] was “inactive”. The MST (Mus musculus [4]) was 8 h, the Activity (Mus musculus [5]) was “Active” and the inhibition (Caspase-1 (Mus musculus)) was “Active”. For the same compound, the Activity (Mus musculus [6]) was “Active”, the Activity (BMDM [7]) was “Active” and the inhibition [8] was “inactive”. The inhibition [9] was “Active” and the inhibition (BMDM [10]) was “Dose-dependent effect”.
